The list is not random: actives were taken first. Their share in the collection is about 1.8%.
C8 TRAIL sens: viability loss with TRAIL in NB7+C8 cells, primary screen, TRAIL sensitizer project, cell-based, ATPlite luminescence; AID 624354, 2012; inhibition (viability loss, TRAIL sensitization), % at 10 µM; 360,000 tested, 1% active;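 active = compounds causing at least 50% loss of cell viability in the single-dose screen, relative to plate controls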
PPC-1+TRAIL kill: compounds killing PPC-1 cancer cells with TRAIL present, primary screen, TRAIL potentiator project, ATPLite luminescence, uHTS. PPC-1 cells + TRAIL, ATPLite viability luminescence. cell killing (% activity), % at 4 µM or 5 µM. 220,000 tested, 0.41% active. AID 1443, 2008;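 active = cell killing above 50% in the first pass at 4 µM, then a duplicate retest at 5 µM averaging 50% or more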;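 note: plate controls were cells with TRAIL plus DMSO for no effect and medium-only wells lacking cells for full effect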
STAT3 act-1: IL-6 driven STAT3 reporter potentiators, primary screen, U3A cells, luciferase, luminescence, MLSCN library; IL-6 STAT3-luciferase reporter; 100% = signal with IL-6 EC80 alone; activation (% of control), % at 5.6 µM; 190,000 tested, 0.91% active; AID 871, 2007;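 active = activation above the screen-wide mean of compound activation plus 3 SD, cut at about 130% in these data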;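 note: 0% = background luminescence of wells with medium and substrate only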
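Material: STAT1-lacking human U3A cells, STAT3 luciferase reporter | Benchmarks: IL-6-only wells as 100% reference | Probe or stimulus: IL-6 (33 ng/mL) | Timing: Compound 1 h, then IL-6 6 h at 37 °C | Detection: Luminescence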
STAT1 inh: STAT1 signaling inhibitors, primary screen, cell-based, HTS, luciferase reporter | NIH 3T3 STAT1-luciferase reporter, IFN-gamma, luminescence | inhibition, % at 5.5 µM | 200,000 tested, 0.35% active | AID 920, 2007;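 active = inhibition above a set limit, the mean inhibition across all tested compounds plus 3 SD, cut at about 34% in these data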;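 note: 0% = IFN-gamma with DMSO and 100% = IFN-gamma with 300 µM nifuroxazide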
STAT3 blocker: IL-6 driven STAT3 reporter inhibitors, primary screen, U3A cells, luciferase, luminescence, MLSCN library. IL-6 STAT3-luciferase reporter; host cell line lacks STAT1. inhibition, % at 5.5 µM. 190,000 tested, 0.89% active;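 active = inhibition above the mean inhibition across all screened compounds plus 3 SD, cut at about 44% in these data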;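 note: 0% = DMSO only wells and 100% = 100 µM nifuroxazide control wells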
STAT3 act-2: STAT3 reporter potentiators, retest of hits, confirmation, U3A cells, luciferase, luminescence; 1,200 tested, 64% active; shares compounds with STAT3 act-1; potentiation (% of control), % at 5.7 µM; IL-6 potentiation; U3A cells lack STAT1; 100 means same as IL-6 alone; AID 1267, 2008;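 active = percent activation of the STAT3 luciferase reporter above a set limit taken from the earlier primary screen, cut at about 130% in these data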;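 note: 0% = background signal of medium plus substrate and 100% = median of IL-6 with DMSO wells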
NFkB act 2: NF-kB reporter activators in human cells, counter-screen for STAT3 activator project. shares compounds with STAT3 act-1. NF-kappaB reporter activation. activation (% of control), % at 5.7 µM. 1,200 tested, 11% active. AID 1309, 2008; in the data active = activation above about 120%;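 note: reporter induced by TNF-alpha stimulation; 100% = median of stimulated DMSO wells and 0% = no signal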
STAT1 act STAT3c: STAT1 reporter activators, IFN-gamma induced, counter-screen for STAT3 activator project, cell-based, NIH 3T3, luciferase luminescence | 1,200 tested, 13% active | NIH 3T3 STAT1-luciferase reporter | shares compounds with STAT3 act-1 | activation (% of control), % at 5.7 µM;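 active = activation above the solvent-only control well mean plus 3 SD, set per screening run, cut at about 120% in these data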;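 note: 100% = IFN-gamma with DMSO median signal so 100% means no change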
* = called active by the depositor; nt = not tested or not shown.

SMILES	C8 TRAIL sens	PPC-1+TRAIL kill	STAT3 act-1	STAT1 inh	STAT3 blocker	STAT3 act-2	NFkB act 2	STAT1 act STAT3c
CCOC(=O)c1ccc(N2C(=O)C=C(N3CCOCC3)C2=O)cc1	-27	nt	nt	nt	nt	nt	nt	nt
N#C/C(=C\Nc1ccc(Cl)cn1)S(=O)(=O)c1ccccc1	-25	5	nt	nt	nt	nt	nt	nt
CN=c1scc(C)n1/N=C/c1ccc(O)c(O)c1O	39	6	81	9	23	nt	nt	nt
Cc1cc2cc3c(cc2nc1SCC(=O)Nc1nc(C)c(C)s1)OCO3	22	13	169*	8	-82	133*	103	103
COCCn1c(C)cc(C(=O)CSc2n[nH]c(N)n2)c1C	16	-10	101	-7	1	nt	nt	nt
COC1=CC(=O)C=C(OC)C1=O	-19	nt	nt	nt	nt	nt	nt	nt
Cc1cccc(C)c1Nc1nnc(SCc2nc3ccccc3s2)s1	9	24	130	-27	-36	nt	nt	nt
O=C/C(=C\Nc1ccc(Cl)cn1)c1nc2cc(Cl)ccc2o1	1	15	145*	-3	-53	127	108	97
O=S(=O)(CCc1nc2ccccc2[nH]1)c1ccc(Cl)cc1	7	10	103	-8	5	nt	nt	nt
O=C(Cn1c(C(F)(F)F)nc2ccccc21)OCC(=O)c1c[nH]c2ccccc12	-6	0	138*	6	-44	112	97	93
Cc1ccc(-c2nc(N)n(C(=O)c3cccs3)n2)cc1	-6	16	148*	7	-39	128	100	89
CC(C)(C)c1ccc(C(CC(=O)O)NC(=O)Cc2ccc(F)cc2)cc1 (stereo not given)	nt	0	110	0	0	nt	nt	nt
CC(=O)n1cc(C2C(=O)CCCC2=O)c2ccccc21	-10	8	140*	3	-42	118	100	97
COC(=O)c1[nH]c(C)c(/C(O)=C2\C(=O)C(=O)N(CCN3CCOCC3)C2c2cccnc2)c1C (stereo not given)	-3	2	138*	-3	-42	92	107	97
CC(=O)NC(CCS(C)(=O)=O)C(=O)N1CCc2ccccc21 (stereo not given)	-44	19	137*	-6	-41	116	102	100
Cc1ccc(S(=O)(=O)N2CCCCC2)cc1C(=O)OC1CCCCC1=O (stereo not given)	0	nt	nt	nt	nt	nt	nt	nt
Cc1nc(NC(=O)CC(C)C)sc1-c1csc(Nc2ccc(Cl)cc2)n1	6	-1	141*	6	-51	120	100	99
COc1ccc([C@H]2C[C@H](O)[C@@H](n3cc(-c4ccc(F)cc4)nn3)CN2C(=O)c2cccs2)cc1	3	nt	nt	nt	nt	nt	nt	nt
O=C(C1CC1)N1CCc2cc(Br)c(S(=O)(=O)N3CCCCCC3)cc21	8	nt	nt	nt	nt	nt	nt	nt
O=C(CCl)NCCCN(C(=O)C(Cl)Cl)c1ccc([N+](=O)[O-])cc1	15	6	nt	nt	nt	nt	nt	nt
Cn1c(Cc2c[nH]c3ccccc23)n[nH]c1=S	-10	8	155*	2	-54	133	104	95
CC(=O)c1c(C)[nH]c(C(=O)Nc2ccc(Cl)cc2)c1C	-6	nt	nt	nt	nt	nt	nt	nt
Cn1c(SCC(=O)Nc2ccccc2)nc2c([nH]c3ccccc32)c1=O	-1	-2	105	11	4	nt	nt	nt
CCOc1ccccc1C1CC(c2cccs2)=NN1S(C)(=O)=O (stereo not given)	25	18	137*	5	-34	147*	103	87
CN(C)C(=O)c1ccc(N/C=C(\C=O)c2nc3ccccc3o2)cc1	-1	7	141*	5	-44	138*	104	94
